Several values for one entry are separate records, joined by “and”; a condition that tells them apart may be missing. Equal entries are not always repeated. Where two headings read alike, the source gives them in different places.
Key:
[1] = tested on: GBM43 spheroids; assay: 3-D spheroid viability assay, GBM43; assay type: cell-based, human; settings: for activity in spheroids (in words): concentration-dependent
[2] = tested on: GBM10 spheroids; assay: 3-D spheroid viability assay, GBM10; assay type: cell-based, human; settings: for activity in spheroids (in words): concentration-dependent
[3] = tested on: SJ-GBM2 spheroids; assay: 3-D spheroid viability assay, SJ-GBM2; assay type: cell-based, human; settings: for activity in spheroids (in words): concentration-dependent
[4] = tested on: brain microvascular endothelial cells (BMECs); assay: Matrigel-based tube formation assay; settings: Endothelial cell, 8 h, read-out: IC50 (tube formation)
Summary of the method: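 Primary brain microvascular endothelial cells, 15,000 per well in EGM-2, were seeded on Matrigel pre-solidified 20 min at 37 °C. Test compound was added in DMSO. Tubes were observed every 2 h by brightfield and imaged at 8 h. Total tubule length from six images per treatment was normalised to DMSO. Treatments were compared to DMSO by one-way ANOVA with Dunnett's test.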

[5] = molecular target: T1, RACK1 (Homo sapiens, UniProt P63244); assay: Thermal proteome profiling in GBM43 cells; assay type: binding; settings: 10 μM, six temperatures 37-60 °C, cutoff ΔTm ≥ 3 °C
Summary of the method: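 GBM43 cells in PBS with protease inhibitors were treated 1 h at 37 °C with 10 µM test compound or DMSO. Fractions of 5 × 10⁶ cells were heated 3 min at 37, 40, 45, 50, 55 or 60 °C, then freeze-thaw lysed and spun at 100,000 × g. Soluble proteins were trypsin-digested and quantified by label-free LC-MS/MS. iBAQ-based melting curves gave ΔTm (treatment − vehicle), with a ≥3.0 cutoff.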

[6] = Stability in buffer by HPLC; assay type: physicochemical
[7] = tested on: CD34+ progenitor cells; assay: Colony-forming unit; assay type: cell-based, human; settings: colony formation assay, up to 100 μM, day 14
Summary of the method: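 Purified human umbilical cord blood CD34+ cells were incubated with test compound. They were plated with compound at 2 × 10³ cells per 35 mm dish in MethoCult H4434. Clonogenic progenitor colonies were counted by light microscopy on day 14 after exposure. IC50 came from dose-response curves.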

[8] = molecular target: GAPDH (Homo sapiens, UniProt P04406); assay: Cellular thermal shift assay; assay type: binding; settings: GBM43 cells, concentration-dependent, heated to 45 °C
Chain of GAPDH (P04406 whole entry): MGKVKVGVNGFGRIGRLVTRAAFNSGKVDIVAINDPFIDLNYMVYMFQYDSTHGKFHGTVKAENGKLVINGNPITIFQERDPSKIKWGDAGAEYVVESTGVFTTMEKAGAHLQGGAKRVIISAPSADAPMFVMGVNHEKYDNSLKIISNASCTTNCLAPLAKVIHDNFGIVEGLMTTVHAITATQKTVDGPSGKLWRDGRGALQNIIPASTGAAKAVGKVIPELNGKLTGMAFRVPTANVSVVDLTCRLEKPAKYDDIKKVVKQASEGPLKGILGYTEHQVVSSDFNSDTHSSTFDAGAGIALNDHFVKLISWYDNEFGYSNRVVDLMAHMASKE
Summary of the method: (§1)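 GBM43 cells were exposed to varying concentrations of test compound, then heated to 45 °C. Protein remaining soluble was detected with target-specific antibodies. GAPDH was probed as a control for non-specific binding.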

[9] = tested on: Panc198 (Pa20C); assay: PDAC 3-D spheroid model, Panc198; assay type: cell-based, human; settings: Panc198 PDAC spheroids, concentration-dependent
Summary of the method: (§2)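 TdTomato-transduced PDAC cells, kept under 10 passages, were seeded at 1,000 cells/well in ultralow-adherence plates. Medium held 3% reduced-growth-factor Matrigel and 5% FBS. Spheroids were treated on days 4 and 8, and red fluorescence was read on day 12. Percent viability was taken versus media control (mean ± s.d., n = 3). Relative IC50 came from a four-parameter logistic fit by non-linear least squares.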

[10] = tested on: Panc10.05 (Pa16C); assay: PDAC 3-D spheroid model, Panc10.05; assay type: cell-based; settings: Homo sapiens, Panc1005, read-out: IC50 (cell viability)
Summary of the method: as §2

[11] = tested on: astrocytes; assay: Astrocyte monolayer cell proliferation assay; assay type: cell-based, human; settings: 2-D monolayer assay, up to 100 μM, 3 days
Summary of the method: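 Primary human fetal astrocytes were seeded at 8 × 10³/well in DMEM with 10% FBS and 1% penicillin/streptomycin. They were incubated 3 days with DMSO or test compound. MTS reagent was then added and incubated 1 h at 37 °C, and absorbance was read at 490 nm. Run in triplicate.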

[12] = tested on: Pa02C; assay: PDAC 3-D spheroid model, Pa02C; assay type: cell-based, human; settings: Pa02C PDAC spheroids, concentration-dependent
Summary of the method: as §2

[13] = tested on: brain microvascular endothelial cells (BMECs); assay: Effect on brain microvascular endothelial cells, 48 h exposure; assay type: cell-based; settings: Endothelial cell, read-out: IC50 (effect on BMECs)
[14] = molecular target: T1, RACK1; assay: Cellular thermal shift assay; assay type: binding; settings: GBM43 cells, concentration-dependent, 6 h treatment, heated to 45 °C, vs DMSO
Summary of the method: as §1

[15] = tested on: GBM43 spheroids; settings: read-out: IC50 (cell viability); GBM43, standard-of-care comparison; cited from earlier work

COc1cc2c(cc1NC(=O)C1CCC(=O)N1S(=O)(=O)c1ccc(C(F)(F)F)cc1)oc1ccccc12 (stereo not shown) [Compound 25, N-(2-Methoxydibenzo[b,d]furan-3-yl)-5-oxo-1-((4-(trifluoromethyl)phenyl)sulfonyl)pyrrolidine-2-carboxamide]
fold decrease in IC50 compared to 1 ([1]; GBM43 spheroids): ~10 fold
fold decrease in IC50 compared to 1 [2]: ~10 fold
fold decrease in IC50 compared to 1 [3]: ~10 fold

COc1cc2c(cc1NC(=O)C1CCC(=O)N1S(=O)(=O)c1ccc(C)cc1)oc1ccccc12 (stereo not shown) [Compound 1, N-(2-Methoxydibenzo[b,d]furan-3-yl)-5-oxo-1-tosylpyrrolidine-2-carboxamide]
IC50 [4]: ~0.1 µM
inhibition of cell viability ([1]; GBM43 spheroids, single concentration 25 μM): 90%
IC50 ([1]; Homo sapiens, 120 h, read-out: IC50 (cell viability)): 3.7 ± 0.1 µM
thermal shift of RACK1 (ΔTm) [5]: significant thermal shift
stability following incubation in buffer [6]: stable
effect on cell viability of CD34+ cells [7]: no effect
GAPDH abundance after heating (CETSA) [8]: no difference in protein abundance
activity in spheroid model [9]: no activity
IC50 [10]: 26 ± 5.9 µM
effect on cell viability of astrocytes [11]: no effect
activity in spheroid model [12]: no activity
IC50 [13]: 3.5 µM

COc1cc2c(cc1NC(=O)C1CCC(=O)N1S(=O)(=O)c1ccc(C)cc1)oc1ccc(Cl)cc12 (stereo not shown) [Compound 26, N-(8-Chloro-2-methoxydibenzo[b,d]furan-3-yl)-5-oxo-1-tosylpyrrolidine-2-carboxamide]
activity in spheroids (in words) ([1]; GBM43 spheroids): no activity
activity in spheroids (in words) [2]: no activity
activity in spheroids (in words) [3]: no activity

COc1cc2c(cc1NC(=O)C1CCCN1S(=O)(=O)c1ccc(C)cc1)oc1ccccc12 (stereo not shown) [Compound 22, N-(2-Methoxydibenzo[b,d]furan-3-yl)-1-tosylpyrrolidine-2-carboxamide]
activity in spheroids (in words) ([1]; GBM43 spheroids): loss of activity
activity in spheroids (in words) [2]: loss of activity
RACK1 abundance after heating (CETSA) [14]: did not affect protein abundance

COc1cc2c(cc1NC(=O)C1CCC(=O)N1Cc1ccc(C)cc1)oc1ccccc12 (stereo not shown) [Compound 23, N-(2-Methoxydibenzo[b,d]furan-3-yl)-1-(4-methylbenzyl)-5-oxopyrrolidine-2-carboxamide]
activity in spheroids (in words) ([1]; GBM43 spheroids): loss of activity
activity in spheroids (in words) [2]: loss of activity

COc1cc2c(cc1NC(=O)C1CCC(=O)N1)oc1ccccc12 (stereo not shown) [Compound 24, N-(2-Methoxydibenzo[b,d]furan-3-yl)-5-oxopyrrolidine-2-carboxamide]
activity in spheroids (in words) ([1]; GBM43 spheroids): loss of activity
activity in spheroids (in words) [2]: loss of activity

Cn1nnc2c(C(N)=O)ncn2c1=O [temozolomide]
IC50 [15]: 244 µM and ~250 µM

O=NN(CCCl)C(=O)NC1CCCCC1 [CCNU, lomustine, reference compound]
inhibition of cell viability ([1]; GBM43 spheroids, at 100 μM): about 50%
inhibition of cell viability ([2]; at 100 μM): about 50%

COc1cc2c(cc1NC(=O)C1CCC(=O)N1S(=O)(=O)c1ccc(C)cc1)oc1cc(Cl)ccc12 (stereo not shown) [Compound 27, N-(7-Chloro-2-methoxydibenzo[b,d]furan-3-yl)-5-oxo-1-tosylpyrrolidine-2-carboxamide]
activity in spheroids (in words) ([1]; GBM43 spheroids): no activity
activity in spheroids (in words) [2]: no activity
activity in spheroids (in words) [3]: no activity

From article PMC7919753 (ACS chemical biology, 2020)
